# Laboratory results as given in ChEMBL document CHEMBL4152197, “Proteolysis Targeting Chimeras (PROTACs) of Anaplastic Lymphoma Kinase (ALK)” (Eur J Med Chem, 2018).
# The source made the active and inactive calls. The calls are words filed in the database; no cut-off is given here.
# Assays:
# [1] = target: T1, ALK tyrosine kinase receptor (Homo sapiens, UniProt Q9UM73); test: Inhibition of ALK autophosphorylation at Y1507 residue in human SU-DHL1 cells after 16 hrs by Western blot analysis; format: cell-based
# Method in brief: (§1)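 SU-DHL-1 or NCI-H2228 cells, grown in RPMI-1640 with 10% FBS at 37 °C under 5% CO₂, were exposed to DMSO or serial dilutions of compound (up to 100 nM) for 16 h. Cells were lysed in Laemmli buffer and run on SDS-PAGE/PVDF immunoblots probed for ALK, p-ALK Y1507, STAT3, p-STAT3 Y705 and GAPDH. Band levels were normalized to GAPDH. DC50 was taken from a variable-slope fit, triplicate independent experiments, mean ± SEM.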
# [2] = target: T1, ALK tyrosine kinase receptor; test: Inhibition of ALK autophosphorylation at Y1507 residue in human NCI-H2228 cells after 16 hrs by Western blot analysis; format: cell-based; method in brief: as §1
# [3] = target: T2, Protein cereblon/ALK tyrosine kinase receptor/Echinoderm microtubule-associated protein-like 4 (Homo sapiens) (UniProt Q9UM73+Q9HC35+Q96SW2); test: Induction of CRL4/CRBN ubiquitin ligase-mediated EML4-ALK fusion protein degradation in human NCI-H2228 cells assessed as reduction in STAT3 phosphorylation at Y705 residue after 16 hrs by Western blot analysis; format: cell-based; method in brief: as §1
# [4] = target: T3, Protein cereblon/ALK tyrosine kinase receptor/Nucleophosmin (Homo sapiens) (UniProt Q9UM73+P06748+Q96SW2); test: Induction of CRL4/CRBN ubiquitin ligase-mediated NPM-ALK fusion protein degradation in human SU-DHL1 cells assessed as reduction in NPM-ALK fusion protein levels at 100 nM after 16 hrs by Western blot analysis; format: cell-based; design: scale not given: the % may be the effect or the level left; method in brief: as §1
# [5] = target: T1, ALK tyrosine kinase receptor; test: Inhibition of ALK autophosphorylation at Y1507 residue in human SU-DHL1 cells at 100 nM after 16 hrs by Western blot analysis; format: cell-based; method in brief: as §1
# [6] = target: T1, ALK tyrosine kinase receptor; test: Inhibition of ALK in human SU-DHL1 cells assessed as reduction in STAT3 phosphorylation at Y705 residue at 100 nM after 16 hrs by Western blot analysis; format: cell-based; method in brief: as §1
# [7] = test system: SU-DHL-1; test: Toxicity against human SU-DHL1 cells assessed as cell death over 100 nM after 3 days by luminescence-based CellTiter-Glo assay; conditions: su-dhl-1, 72 h
# [8] = target: T2, Protein cereblon/ALK tyrosine kinase receptor/Echinoderm microtubule-associated protein-like 4 (Homo sapiens); test: Induction of CRL4/CRBN ubiquitin ligase-mediated EML4-ALK fusion protein degradation in human NCI-H2228 cells assessed as reduction in EML4-ALK fusion protein levels at 60 nM after 8 to 24 hrs hrs by Western blot analysis; format: cell-based
# Method in brief: (§2)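 Time course by immunoblot. SU-DHL-1 (30 nM) or NCI-H2228 (60 nM) cells in RPMI-1640 with 10% FBS were held at a fixed degrader concentration and harvested over time up to 24 h. Lysates in Laemmli buffer were blotted for ALK fusion protein, p-ALK Y1507 and p-STAT3 Y705, with GAPDH as the loading reference.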
# [9] = target: T2, Protein cereblon/ALK tyrosine kinase receptor/Echinoderm microtubule-associated protein-like 4 (Homo sapiens); test: Induction of CRL4/CRBN ubiquitin ligase-mediated EML4-ALK fusion protein degradation assessed as inhibition of ALK autophosphorylation at Y1507 residue in human NCI-H2228 cells at 60 nM after 8 to 24 hrs by Western blot analysis; format: cell-based; method in brief: as §2
# [10] = target: T3, Protein cereblon/ALK tyrosine kinase receptor/Nucleophosmin (Homo sapiens); test: Induction of CRL4/CRBN ubiquitin ligase-mediated NPM-ALK fusion protein degradation in human SU-DHL1 cells pretreated with MLN4924 for 2 hrs followed by compound addition at 100 nM and measured after 6 hrs by Western blot analysis; format: cell-based
# [11] = target: T3, Protein cereblon/ALK tyrosine kinase receptor/Nucleophosmin (Homo sapiens); test: Induction of CRL4/CRBN ubiquitin ligase-mediated NPM-ALK fusion protein degradation in human SU-DHL1 cells pretreated with MG-132 for 2 hrs followed by compound addition at 100 nM and measured after 6 hrs by Western blot analysis; format: cell-based
# [12] = target: T3, Protein cereblon/ALK tyrosine kinase receptor/Nucleophosmin (Homo sapiens); test: Induction of CRL4/CRBN ubiquitin ligase-mediated NPM-ALK fusion protein degradation in human SU-DHL1 cells pretreated with pomalidomide for 2 hrs followed by compound addition at 100 nM and measured after 6 hrs by Western blot analysis; format: cell-based
# [13] = target: T1, ALK tyrosine kinase receptor; test: Inhibition of ALK autophosphorylation at Y1507 residue in human SU-DHL1 cells pretreated with MG-132 for 2 hrs followed by compound addition at 100 nM and measured after 6 hrs by Western blot analysis; format: cell-based
# [14] = target: T1, ALK tyrosine kinase receptor; test: Inhibition of ALK autophosphorylation at Y1507 residue in human SU-DHL1 cells pretreated with MLN4924 for 2 hrs followed by compound addition at 100 nM and measured after 6 hrs by Western blot analysis; format: cell-based
# [15] = target: T1, ALK tyrosine kinase receptor; test: Inhibition of ALK autophosphorylation at Y1507 residue in human SU-DHL1 cells pretreated with pomalidomide for 2 hrs followed by compound addition at 100 nM and measured after 6 hrs by Western blot analysis; format: cell-based
# [16] = target: T3, Protein cereblon/ALK tyrosine kinase receptor/Nucleophosmin (Homo sapiens); test: Induction of CRL4/CRBN ubiquitin ligase-mediated NPM-ALK fusion protein degradation in human SU-DHL1 cells pretreated with ceritinib for 2 hrs followed by compound addition at 100 nM and measured after 6 hrs by Western blot analysis; format: cell-based
# [17] = target: T3, Protein cereblon/ALK tyrosine kinase receptor/Nucleophosmin (Homo sapiens); test: Induction of CRL4/CRBN ubiquitin ligase-mediated NPM-ALK fusion protein degradation in human SU-DHL1 cells pretreated at 100 nM for 2 hrs followed by compound washout and measured after 8 hrs by Western blot analysis; format: cell-based
# Method in brief: (§3)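 Washout in SU-DHL-1 cells: DMSO or 100 nM compound for 2 h, then a PBS wash and incubation in fresh medium for the indicated times. Lysates were immunoblotted for NPM-ALK, p-ALK Y1507 and p-STAT3 Y705, with GAPDH as the reference.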
# [18] = target: T3, Protein cereblon/ALK tyrosine kinase receptor/Nucleophosmin (Homo sapiens); test: Induction of CRL4/CRBN ubiquitin ligase-mediated NPM-ALK fusion protein degradation in human SU-DHL1 cells assessed as inhibition of ALK autophosphorylation at Y1507 residue pretreated at 100 nM for 2 hrs followed by compound washout and measured after 8 hrs by Western blot analysis; format: cell-based; method in brief: as §3
# [19] = target: T3, Protein cereblon/ALK tyrosine kinase receptor/Nucleophosmin (Homo sapiens); test: Induction of CRL4/CRBN ubiquitin ligase-mediated NPM-ALK fusion protein degradation in human SU-DHL1 cells assessed as reduction in STAT3 phosphorylation at Y705 residue pretreated at 100 nM for 2 hrs followed by compound washout and measured after 8 hrs by Western blot analysis; format: cell-based; method in brief: as §3
# [20] = test system: NCI-H2228; test: Growth inhibition of human NCI-H2228 cells after 3 days by luminescence-based CellTiter-Glo assay; format: functional, cell-based; conditions: for IC50: NCI-H2228, 72 h
# [21] = target: T2, Protein cereblon/ALK tyrosine kinase receptor/Echinoderm microtubule-associated protein-like 4 (Homo sapiens); test: Induction of CRL4/CRBN ubiquitin ligase-mediated EML4-ALK fusion protein degradation in human NCI-H2228 cells assessed as reduction in STAT3 phosphorylation at Y705 residue at 60 nM after 8 to 24 hrs by Western blot analysis; format: cell-based; method in brief: as §2
# [22] = target: T1, ALK tyrosine kinase receptor; test: Binding affinity to wild-type human partial length ALK (I1088 to E1409 residues) expressed in mammalian expression system by KINOMEscan assay
# [23] = test system: SU-DHL-1; test: Growth inhibition of human SU-DHL1 cells after 3 days by luminescence-based CellTiter-Glo assay; format: functional, cell-based
# [24] = test system: Mus musculus; test: Toxicity in Swiss Albino mouse assessed as drug tolerability at 50 mg/kg, ip; format: organism-based; conditions: in vivo
# Method in brief: (§4)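 Male Swiss Albino mice received a single 50 mg/kg intraperitoneal dose, with clinical signs monitored. Plasma was sampled at 30 min, 1, 2, 4, 8 and 12 h post dose. Values are the average of 3 animals ± SD.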
# [25] = Plasma concentration in Swiss Albino mouse at 50 mg/kg, ip after 2 hrs; format: ADME, organism-based; method in brief: as §4
# [26] = Plasma concentration in Swiss Albino mouse at 50 mg/kg, ip after 12 hrs; format: ADME, organism-based; method in brief: as §4
Compound,inhibition [1],inhibition [2],Activity [3],Activity [4],inhibition [5],inhibition [6],Activity [7],Activity [8],Activity [9],Activity [10],Activity [11],Activity [12],inhibition [13],inhibition [14],inhibition [15],Activity [16],Activity [17],Activity [18],Activity [19],IC50 [20],other results
Cc1cc(Nc2ncc(Cl)c(Nc3ccccc3S(=O)(=O)C(C)C)n2)c(OC(C)C)cc1C1CCN(CC(=O)NCCOCCOCCOCCOCCOCCNc2cccc3c2C(=O)N(C2CCC(=O)NC2=O)C3=O)CC1 (configuration not stated),Dose-dependent effect,Dose-dependent effect,Dose-dependent effect,> 90%,> 90%,> 90%,Toxic,Active,Active,inactive,inactive,inactive,Active,Active,Active,Active,inactive,inactive,inactive,46 nM,Activity [21]: Active
Cc1cc(Nc2ncc(Cl)c(Nc3ccccc3S(=O)(=O)C(C)C)n2)c(OC(C)C)cc1C1CCNCC1 [CERITINIB],–,–,–,–,–,–,Toxic,–,–,–,–,–,–,–,–,–,–,–,–,–,–
Cc1cc(Nc2ncc(Cl)c(Nc3ccccc3S(=O)(=O)C(C)C)n2)c(OC(C)C)cc1C1CCN(CC(=O)NCCOCCOCCOCCOCCOCCNc2cccc3c2C(=O)N(C2CCC(=O)N(C)C2=O)C3=O)CC1 (configuration not stated),–,–,–,–,–,–,–,–,–,–,–,–,–,–,–,–,–,–,–,–,Kd [22]: 54 nM; growth inhibition (GI) [23]: inactive; growth inhibition (GI) [20]: inactive
Cc1cc(Nc2ncc(Cl)c(Nc3ccccc3S(=O)(=O)C(C)C)n2)c(OC(C)C)cc1C1CCN(CC(=O)NCCNc2cccc3c2C(=O)N(C2CCC(=O)NC2=O)C3=O)CC1 (configuration not stated),Dose-dependent effect,Dose-dependent effect,Dose-dependent effect,> 90%,> 90%,> 90%,Toxic,Active,Active,inactive,inactive,inactive,Active,Active,Active,Active,inactive,inactive,inactive,33 nM,Activity [24]: Non-Toxic; concentration at 2 h [25]: 3000 nM; concentration at 12 h [26]: 340 nM; Activity [21]: Active
Cc1cc(Nc2ncc(Cl)c(Nc3ccccc3S(=O)(=O)C(C)C)n2)c(OC(C)C)cc1C1CCN(CC(=O)NCCNc2cccc3c2C(=O)N(C2CCC(=O)N(C)C2=O)C3=O)CC1 (configuration not stated),–,–,–,–,–,–,–,–,–,–,–,–,–,–,–,–,–,–,–,–,Kd [22]: 78 nM; growth inhibition (GI) [23]: inactive; growth inhibition (GI) [20]: inactive
